Measurements taken from ChEMBL document CHEMBL1926642, “Relevance of the C-5 position to schweinfurthin induced cytotoxicity” (2011).

What was measured:
Assay type in all cases: functional
NCI/ADR-RES = assay: Growth inhibition of human NCI/ADR-RES cells after 48 hrs by sulforhodamine B assay
OVCAR-4 = assay: Growth inhibition of human OVCAR4 cells after 48 hrs by sulforhodamine B assay; details: OVCAR-4, 48 h
NCI-H522 = assay: Growth inhibition of human NCI-H522 cells after 48 hrs by sulforhodamine B assay; details: NCI-H522, 48 h
SK-OV-3 = assay: Growth inhibition of human SKOV3 cells after 48 hrs by sulforhodamine B assay; details: SK-OV-3, 48 h
ACHN = assay: Growth inhibition of human ACHN cells after 48 hrs by sulforhodamine B assay
OVCAR-3 = assay: Growth inhibition of human OVCAR3 cells after 48 hrs by sulforhodamine B assay; details: OVCAR-3, 48 h
SK-MEL-28 = assay: Growth inhibition of human SK-MEL-28 cells after 48 hrs by sulforhodamine B assay; details: SK-MEL-28, 48 h
RPMI-8226 = assay: Growth inhibition of human RPMI8226 cells after 48 hrs by sulforhodamine B assay; details: RPMI-8226, 48 h
SNB-19 = assay: Growth inhibition of human SNB19 cells after 48 hrs by sulforhodamine B assay; details: SNB-19, 48 h
MDA-MB-231 = assay: Growth inhibition of human MDA-MB-231/ATCC cells after 48 hrs by sulforhodamine B assay; details: MDA-MB-231, 48 h
RXF 393 = assay: Growth inhibition of human RXF393 cells after 48 hrs by sulforhodamine B assay; details: RXF 393, 48 h
OVCAR-5 = assay: Growth inhibition of human OVCAR5 cells after 48 hrs by sulforhodamine B assay; details: OVCAR-5, 48 h
HL-60(TB) = assay: Growth inhibition of human HL-60(TB) cells after 48 hrs by sulforhodamine B assay; details: HL-60, 48 h
How it was run: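 Run in the NCI 60 cell-line screen as the full 5-dose assay that follows initial single-dose testing; GI50 is read from the dose series.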

NCI-H23 = assay: Growth inhibition of human NCI-H23 cells after 48 hrs by sulforhodamine B assay; details: NCI-H23, 48 h
LOX IMVI = assay: Growth inhibition of human LOXIMVI cells after 48 hrs by sulforhodamine B assay
HCT-15 = assay: Growth inhibition of human HCT15 cells after 48 hrs by sulforhodamine B assay; details: HCT-15, 48 h
HCT-116 = assay: Growth inhibition of human HCT116 cells after 48 hrs by sulforhodamine B assay; details: HCT-116, 48 h
MOLT-4 = assay: Growth inhibition of human MOLT4 cells after 48 hrs by sulforhodamine B assay; details: MOLT-4, 48 h
T47D = assay: Growth inhibition of human T47D cells after 48 hrs by sulforhodamine B assay
SF-539 = assay: Growth inhibition of human SF539 cells after 48 hrs by sulforhodamine B assay; details: SF-539, 48 h
SN12C = assay: Growth inhibition of human SN12C cells after 48 hrs by sulforhodamine B assay
[1] = Growth inhibition of human Hs 578T cells after 48 hrs by sulforhodamine B assay
MDA-MB-468 = assay: Growth inhibition of human MDA-MB-468 cells after 48 hrs by sulforhodamine B assay; details: MDA-MB-468, 48 h
SK-MEL-2 = assay: Growth inhibition of human SK-MEL-2 cells after 48 hrs by sulforhodamine B assay; details: SK-MEL-2, 48 h
UACC-62 = assay: Growth inhibition of human UACC62 cells after 48 hrs by sulforhodamine B assay; details: UACC-62, 48 h
SF-268 = assay: Growth inhibition of human SF268 cells after 48 hrs by sulforhodamine B assay; details: SF-268, 48 h
CCRF-CEM = assay: Growth inhibition of human CCRF-CEM cells after 48 hrs by sulforhodamine B assay
NCI-H322M = assay: Growth inhibition of human NCI-H322M cells after 48 hrs by sulforhodamine B assay
HCC 2998 = assay: Growth inhibition of human HCC2998 cells after 48 hrs by sulforhodamine B assay; details: HCC 2998, 48 h
NCI-H226 = assay: Growth inhibition of human NCI-H226 cells after 48 hrs by sulforhodamine B assay; details: NCI-H226, 48 h
A498 = assay: Growth inhibition of human A498 cells after 48 hrs by sulforhodamine B assay; details: A498, 48 h
Malme-3M = assay: Growth inhibition of human MALME-3M cells after 48 hrs by sulforhodamine B assay
[2] = read-out: pLC50 (the source's name) (converted)

With `COc1cc(/C=C/c2ccc3c(c2)C[C@@H]2C(C)(C)[C@H](O)CC[C@@]2(C)O3)cc(O)c1C/C=C(\C)CCC=C(C)C` the GI50 (NCI/ADR-RES) was 21.4 µM, the LC50 (NCI/ADR-RES) was > 100 µM and the TGI (NCI/ADR-RES; read-out: pTGI (converted)) was 51.3 µM. The GI50 (OVCAR-4) was 20.9 µM, the LC50 (OVCAR-4) was > 100 µM and the TGI (OVCAR-4; read-out: pTGI (converted)) was 83.2 µM. For the same compound, the GI50 (NCI-H522) was 17.8 µM, the LC50 (NCI-H522) was 66.1 µM and the TGI (NCI-H522; read-out: pTGI (converted)) was 33.9 µM. The GI50 (SK-OV-3) was 22.9 µM, the LC50 (SK-OV-3) was > 100 µM and the TGI (SK-OV-3; read-out: pTGI (converted)) was > 100 µM. For the same compound, the GI50 (ACHN) was 20 µM, the LC50 (ACHN) was > 100 µM and the TGI (ACHN; read-out: pTGI (converted)) was 46.8 µM. For the same compound, the GI50 (OVCAR-3) was 17.4 µM, the LC50 (OVCAR-3) was 66.1 µM and the TGI (OVCAR-3; read-out: pTGI (converted)) was 33.9 µM. For the same compound, the GI50 (SK-MEL-28) was 16.2 µM, the CC50 (SK-MEL-28; [2]) was 69.2 µM and the TGI (SK-MEL-28; read-out: pTGI (converted)) was 33.1 µM. The GI50 (RPMI-8226) was 3.09 µM, the LC50 (RPMI-8226) was > 100 µM and the TGI (RPMI-8226; read-out: pTGI (converted)) was 14.5 µM. For the same compound, the GI50 (SNB-19) was 15.5 µM, the LC50 (SNB-19) was 91.2 µM and the TGI (SNB-19; read-out: pTGI (converted)) was 37.2 µM. For the same compound, the GI50 (MDA-MB-231) was 10 µM, the CC50 (MDA-MB-231; [2]) was 95.5 µM and the TGI (MDA-MB-231; read-out: pTGI (converted)) was 30.9 µM. For the same compound, the GI50 (RXF 393) was 1290 nM, the LC50 (50% lethal concentration) (RXF 393) was 6.61 µM and the TGI (RXF 393; read-out: pTGI (converted)) was 2880 nM. For the same compound, the GI50 (OVCAR-5) was 27.5 µM, the LC50 (OVCAR-5) was > 100 µM and the TGI (OVCAR-5; read-out: pTGI (converted)) was 79.4 µM. For the same compound, the GI50 (HL-60(TB)) was 13.8 µM, the CC50 (HL-60(TB); [2]) was > 100 µM and the TGI (HL-60(TB); read-out: pTGI (converted)) was 57.5 µM. It also gave a GI50 (NCI-H23) of 15.1 µM, an LC50 (NCI-H23) of 60.3 µM and a TGI (NCI-H23; read-out: pTGI (converted)) of 30.2 µM. The GI50 (LOX IMVI) was 3.31 µM, the LC50 (LOX IMVI) was 37.2 µM and the TGI (LOX IMVI; read-out: pTGI (converted)) was 11.5 µM. The GI50 (HCT-15) was 6.31 µM, the LC50 (HCT-15) was 58.9 µM and the TGI (HCT-15; read-out: pTGI (converted)) was 20.9 µM. For the same compound, the GI50 (HCT-116) was 7.76 µM, the LC50 (HCT-116) was 45.7 µM and the TGI (HCT-116; read-out: pTGI (converted)) was 20.4 µM. The GI50 (MOLT-4) was 5.01 µM, the LC50 (MOLT-4) was > 100 µM and the TGI (MOLT-4; read-out: pTGI (converted)) was 38.9 µM. The GI50 (T47D) was 20.9 µM, the LC50 (T47D) was > 100 µM and the TGI (T47D; read-out: pTGI (converted)) was 58.9 µM. It also gave a GI50 (SF-539) of 4.17 µM, an LC50 (SF-539) of 57.5 µM and a TGI (SF-539; read-out: pTGI (converted)) of 17.4 µM. The GI50 (SN12C) was 18.2 µM, the LC50 (SN12C) was 70.8 µM and the TGI (SN12C; read-out: pTGI (converted)) was 36.3 µM. For the same compound, the GI50 [1] was 8.71 µM, the CC50 [1, 2] was > 100 µM and the TGI ([1]; read-out: pTGI (converted)) was 93.3 µM. For the same compound, the GI50 (MDA-MB-468) was 11 µM, the LC50 (MDA-MB-468) was 72.4 µM and the TGI (MDA-MB-468; read-out: pTGI (converted)) was 28.2 µM. It also gave a GI50 (SK-MEL-2) of 15.8 µM, an LC50 (SK-MEL-2) of 81.3 µM and a TGI (SK-MEL-2; read-out: pTGI (converted)) of 35.5 µM. The GI50 (UACC-62) was 12.9 µM, the LC50 (50% lethal concentration) (UACC-62) was 70.8 µM and the TGI (UACC-62; read-out: pTGI (converted)) was 30.2 µM. It also gave a GI50 (SF-268) of 14.8 µM, an LC50 (SF-268) of 81.3 µM and a TGI (SF-268; read-out: pTGI (converted)) of 34.7 µM. The GI50 (CCRF-CEM) was 8.32 µM, the LC50 (CCRF-CEM) was > 100 µM and the TGI (CCRF-CEM; read-out: pTGI (converted)) was > 100 µM. The GI50 (NCI-H322M) was 26.3 µM, the LC50 (NCI-H322M) was > 100 µM and the TGI (NCI-H322M; read-out: pTGI (converted)) was 87.1 µM. The GI50 (HCC 2998) was 15.8 µM, the LC50 (HCC 2998) was 85.1 µM and the TGI (HCC 2998; read-out: pTGI (converted)) was 37.2 µM. The GI50 (NCI-H226) was 22.9 µM, the LC50 (NCI-H226) was > 100 µM and the TGI (NCI-H226; read-out: pTGI (converted)) was 56.2 µM. The GI50 (A498) was 46.8 µM, the LC50 (A498) was > 100 µM and the TGI (A498; read-out: pTGI (converted)) was > 100 µM. The GI50 (Malme-3M) was 17.8 µM, the LC50 (Malme-3M) was 91.2 µM and the TGI (Malme-3M; read-out: pTGI (converted)) was 40.7 µM.
